This is an account of results in PubChem BioAssay.

Molecules are shown by their SMILES. Activity calls are given as the source filed them.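 How the source made its calls, unless noted: active means fluorescence slope after compound addition differing from the mean of all tested samples at 99.7% confidence, mostly higher but some lower; inactive means the rest.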

Experiment [1] can be described thus: inhibitors of TNFa-induced NFkB p65 translocation, primary screen, imaging, HUVEC, MLSMR starter and 10KST1 sets (AID 438;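 active means inhibition above 20% together with a positive visual image hit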;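 further: compound added about 3h40 before a 20 min TNFalpha stimulation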;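 on inhibition: signal is the nuclear over cytoplasmic p65 intensity ratio per well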). Conditions: HUVEC TNFa-induced p65 nuclear translocation; cell count: measured here: nuclei count (cytotoxicity indicator), at 2.08 µM; inhibition: at 2 µM, stronger effect = higher value, 0% TNFa-plus-vehicle, 100% no-TNFa wells.
The nature of experiment [2]: inhibitors of mutant huntingtin aggregation, primary screen, imaging, exon1htt(103Q)mCFP cells, high-content imaging (AID 483;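 active means visual image review flags a hit and inhibition of aggregation exceeds 20%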;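 further: compound exposure lasted 3 days before fixation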;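 on nuclei count: percent of the per-plate median nuclei count of sample wells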). Conditions: exon1htt(103Q)mCFP cell line, aggregate imaging, at 2 µM; inhibition of aggregation: stronger effect = higher value; nuclei count: measured here: cell count, toxicity.
Experiment [3] in a line: inhibitors of E-selectin induction by TNFa, primary screen, imaging, HUVEC, immunofluorescence, MLSMR starter and 10KST1 sets (AID 487;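 active means visually confirmed hit in the image check and inhibition above 20%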;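 on inhibition: signal is fraction of cell area covered by stained E-selectin grains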;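 on nuclei count: 100% = median nuclei count of all wells on the same plate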). Conditions: HUVEC TNFalpha-induced E-selectin immunofluorescence imaging, at 2 µM; inhibition: stronger effect = higher value; nuclei count: measured here: cell number, toxicity.
For experiment [4], the target named is Voltage-gated potassium channel subunit beta-2 (Rattus norvegicus) (UniProt P62483). Put plainly: KvBeta enzyme negative modulators, primary screen, biochemical, NADPH fluorescence (AID 622;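 active means fluorescence slope higher than the sample average by over 3 SD, cut at about -0.22 in these data, passing the limit was not always enough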;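 further: slope of raw intensity against log time taken from 70 to 1610 s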). Conditions: recombinant KvBeta, 4-cyanobenzaldehyde reduction, at 10 µM, stronger effect = higher value.
Experiment [5] has the same target. As to the kind of experiment: KvBeta positive modulators, primary screen, biochemical, NADPH fluorescence (AID 623;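 active means NADPH fluorescence slope more negative than the mean of all samples by about 3 SD, 99.7% confidence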;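 further: fluorescence intensity change per second fitted from 20 to 320 s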). Conditions: Recombinant KvBeta, NADPH fluorescence decrease slope, 10 min; at 10 µM; stronger effect = lower value.
The target in experiment [6] is Muscarinic acetylcholine receptor M4 (Homo sapiens) (UniProt P08173). Put plainly: compounds altering M4/GIRK thallium flux, either direction, primary screen, M4 allosteric agonist project, cell-based, HEK293 M4/GIRK, BTC-AM (AID 625).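 Further: thallium influx through GIRK channels coupled to M4 in HEK293 cells with BTC-AM dye.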 Conditions: at 10 µM, actives lie on both sides. In a few lines: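 Material: HEK293 cells with M4 receptor and GIRK channels; Times: cells overnight at 37 °C, BTC-AM loading 1 h, reads 2 min total; Technique: kinetic BTC-AM fluorescence sampled at 1 Hz, 10 s pre-addition baseline; Read-out basis: slope over 15–24 s of trace normalized to starting intensity; Controls: carbachol positive, DMSO negative.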

Experiment [7] is described as follows: inhibitors of Sendai virus-induced IRF3 signaling, primary screen, TLR/RLR signaling modifier project, cell-based, Sendai virus stimulus, luciferase, 10K MLSCN set (AID 602276;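 active means inhibition at or above 50% at 10 µM; inactive means inhibition below 50%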;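 further: firefly luciferase from ISG56 promoter only with Renilla not read in this screen; 0% = Sendai virus plus DMSO and 100% = medium plus DMSO without virus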). Conditions: HEK293 RL24 IRF3 luciferase reporter, at 10 µM, stronger effect = higher value. A general note: Reporter assays use an easily measured gene product as a stand-in for the process of interest.

Experiment [8] is described as follows: inhibitors of poly I:C-induced TLR3 signaling, primary screen, cell-based, poly I:C stimulus, luciferase, 10K MLSCN set (AID 602277;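 active means inhibition of the reporter signal at or above 50%; inactive means inhibition below 50%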). Conditions: HEK293-TLR3 RL24 IRF3 luciferase reporter, at 10 µM, stronger effect = higher value.

Sequence of Muscarinic acetylcholine receptor M4 (Homo sapiens) (P08173 whole entry, looked up): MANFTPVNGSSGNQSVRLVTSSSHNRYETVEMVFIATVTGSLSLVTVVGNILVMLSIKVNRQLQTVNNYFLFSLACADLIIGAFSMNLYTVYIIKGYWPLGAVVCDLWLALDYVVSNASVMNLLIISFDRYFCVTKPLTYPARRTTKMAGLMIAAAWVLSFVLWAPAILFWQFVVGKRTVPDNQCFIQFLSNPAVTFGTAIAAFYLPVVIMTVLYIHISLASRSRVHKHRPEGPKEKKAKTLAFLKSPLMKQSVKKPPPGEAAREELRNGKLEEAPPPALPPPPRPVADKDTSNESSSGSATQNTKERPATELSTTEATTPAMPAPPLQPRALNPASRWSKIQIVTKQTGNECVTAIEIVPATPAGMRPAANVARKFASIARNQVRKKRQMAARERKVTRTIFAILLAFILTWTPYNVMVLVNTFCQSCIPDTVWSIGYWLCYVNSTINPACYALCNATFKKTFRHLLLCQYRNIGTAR
Sequence of Voltage-gated potassium channel subunit beta-2 (Rattus norvegicus) (P62483 whole entry, looked up): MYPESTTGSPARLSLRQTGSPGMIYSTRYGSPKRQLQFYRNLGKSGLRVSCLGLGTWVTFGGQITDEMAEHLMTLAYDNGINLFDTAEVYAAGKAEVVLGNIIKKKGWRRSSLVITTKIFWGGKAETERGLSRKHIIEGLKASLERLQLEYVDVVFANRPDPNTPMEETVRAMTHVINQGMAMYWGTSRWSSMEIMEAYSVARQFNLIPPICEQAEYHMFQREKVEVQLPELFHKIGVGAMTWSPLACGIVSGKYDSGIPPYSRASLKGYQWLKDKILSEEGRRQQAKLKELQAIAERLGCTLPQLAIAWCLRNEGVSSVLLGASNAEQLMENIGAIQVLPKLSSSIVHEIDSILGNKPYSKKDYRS

Turning to `COc1cccc(-n2nnc3c(=O)n(Cc4cccc(F)c4)cnc32)c1`, the cell count in experiment [1] turned out to be 421. In addition, the inhibition (commonly the relative decrease from the control value, in per cent) in experiment [1] is -1.7% (inactive); in experiment [3] it was -3.7% (inactive); in experiment [7], -8.19% (inactive); in experiment [8], -14% (inactive). The inhibition of aggregation in experiment [2] is -11.5% (inactive). Also, the values for the nuclei count in experiment [2] and in experiment [3] were 127% and 117%, respectively. Also, the fluorescence slope is -0.304 (inactive) in experiment [4] and 0.00737 (inactive) in experiment [6]. Besides, in experiment [5], the NADPH fluorescence slope is -7e-06 (inactive).

On to `O=C(C1CC1)N1CCc2cc(S(=O)(=O)N(CCO)Cc3ccccc3)ccc21`, for which the cell count in experiment [1] came out at 612. In addition, the inhibition in experiment [1] was 7.7% (inactive); in experiment [3], -91% (inactive); in experiment [7], -3.85% (inactive); in experiment [8] it was -12.4% (inactive). The inhibition of aggregation in experiment [2] is -16% (inactive). The nuclei count in experiment [2] amounted to 108%; in experiment [3], 122%. Moreover, the fluorescence slope in experiment [4] is -0.498 (inactive); in experiment [6], 0.00651 (inactive). The NADPH fluorescence slope in experiment [5] is 0.000108 (inactive).

Regarding `CCOC(=O)CCC(=O)c1c(C)oc2ccc(OC)cc12`, the cell count in experiment [1] stood at 447. In addition, the inhibition in experiment [1] is -6.3% (inactive); in experiment [3], 46.7% (inactive); in experiment [7], -14.6% (inactive); in experiment [8], -30.6% (inactive). Besides, the inhibition of aggregation in experiment [2] is 4.8% (inactive). Moreover, the results for the nuclei count in experiment [2] and in experiment [3] were 98.5% and 118%, respectively. The figures for the fluorescence slope in experiment [4] and in experiment [6] were -0.583 (inactive) and 0.00919 (inactive), respectively. Further, in experiment [5], the NADPH fluorescence slope was 4e-05 (inactive).

In the case of `Nc1nonc1-c1noc(-c2ccccc2Br)n1`, in experiment [1], the cell count stood at 384. The inhibition in experiment [1] is -1.6% (inactive); in experiment [3] it was -23.9% (inactive); in experiment [7] it was 5.89% (inactive); in experiment [8], -26.2% (inactive). For the same compound, in experiment [2], the inhibition of aggregation is -6.3% (inactive). Besides, the nuclei count in experiment [2] is 63%; in experiment [3], 112%. Besides, the fluorescence slope in experiment [4] was -0.252 (inactive); in experiment [6] it was 0.00797 (inactive). Further, in experiment [5], the NADPH fluorescence slope was -2.2e-05 (inactive).

As to `Cc1ccc(S(=O)(=O)N(C)c2ccc(OCC(=O)OCc3c(C)noc3C)cc2)cc1`, the cell count in experiment [1] was 455. Moreover, the inhibition in experiment [1] was -15.1% (inactive); in experiment [3], -15.8% (inactive); in experiment [7], 5.73% (inactive); in experiment [8], 14.5% (inactive). Further, the inhibition of aggregation in experiment [2] was 8.4% (inactive). The nuclei count in experiment [2] is 146%; in experiment [3], 108%. Also, the fluorescence slope in experiment [4] was -0.583 (inactive); in experiment [6], 0.00507 (inactive). The NADPH fluorescence slope in experiment [5] was -3.3e-05 (inactive).

With `CCCCOc1ccc(NC(=O)Cn2c(=O)ccc3c(C)cc(C)nc32)cc1`, the cell count in experiment [1] was found to be 400. In addition, the inhibition in experiment [1] was 5.6% (inactive); in experiment [3], -342% (inactive); in experiment [7], 15.2% (inactive); in experiment [8], 20.7% (inactive). In addition, the inhibition of aggregation in experiment [2] was 11.8% (inactive). Also, the nuclei count in experiment [2] stood at 88.5%; in experiment [3], 149%. Also, the values for the fluorescence slope in experiment [4] and in experiment [6] were -0.565 (inactive) and 0.0062 (inactive), respectively. For the same compound, the NADPH fluorescence slope in experiment [5] was 8.6e-06 (inactive).

On to `CSc1nnc2c3ccccc3n(Cc3ccccc3)c2n1`, for which the cell count in experiment [1] was 295. Also, the inhibition in experiment [1] is -0.5% (inactive); in experiment [3], 30.6% (inactive); in experiment [7], 19.7% (inactive); in experiment [8], 17% (inactive). The inhibition of aggregation in experiment [2] is 3.5% (inactive). Further, the nuclei count in experiment [2] was determined as 92.5%; in experiment [3], 86.1%. Further, the fluorescence slope in experiment [4] was -0.45 (inactive); in experiment [6], 0.00511 (inactive). Moreover, the NADPH fluorescence slope in experiment [5] is -4.8e-05 (inactive).

For `COC(=O)c1c(N)nc(C)n1-c1ccc(OC)cc1`, the cell count in experiment [1] turned out to be 324. In addition, the inhibition is -9.2% (inactive) in experiment [1], 2.7% (inactive) in experiment [3], 5.37% (inactive) in experiment [7] and 9.69% (inactive) in experiment [8]. Also, the inhibition of aggregation in experiment [2] was 32.1% (active). Also, the nuclei count in experiment [2] was found to be 70.1%; in experiment [3], 103%. The fluorescence slope in experiment [4] was -0.364 (inactive); in experiment [6], 0.00554 (inactive). The NADPH fluorescence slope in experiment [5] was 3e-05 (inactive).

Turning to `CCCSC1=C(C#N)C(c2ccccc2OCC)CC(=O)N1` (centres undefined), the cell count in experiment [1] stood at 443. Moreover, the inhibition is 0.5% (inactive) in experiment [1], 9.8% (inactive) in experiment [3], 17.2% (inactive) in experiment [7] and 17.7% (inactive) in experiment [8]. The inhibition of aggregation in experiment [2] was 0.2% (inactive). Besides, the results for the nuclei count in experiment [2] and in experiment [3] were 111% and 95%, respectively. For the same compound, the fluorescence slope in experiment [4] is -0.454 (inactive); in experiment [6], 0.00486 (inactive). Further, in experiment [5], the NADPH fluorescence slope was -2.4e-05 (inactive).

Take `CCCN1C2=C(C(=O)CCC2)C(c2ccc(O)c(Br)c2)C2=C1CCCC2=O`: the cell count in experiment [1] was 736. The inhibition is -30.6% (inactive) in experiment [1], -7.3% (inactive) in experiment [3], 9.76% (inactive) in experiment [7] and 17.2% (inactive) in experiment [8]. Further, the inhibition of aggregation in experiment [2] is 2% (inactive). Besides, the nuclei count in experiment [2] came to 97.2%; in experiment [3], 107%. The fluorescence slope was -0.531 (inactive) in experiment [4] and 0.00464 (inactive) in experiment [6]. Moreover, the NADPH fluorescence slope in experiment [5] is -5.9e-05 (inactive).

Regarding `O=C(CSc1ccc(Cl)cc1)OCc1nnc(-c2ccccc2)o1`, the cell count in experiment [1] turned out to be 503. Further, the inhibition was -1.1% (inactive) in experiment [1], -46.5% (inactive) in experiment [3], -5.35% (inactive) in experiment [7] and -4.44% (inactive) in experiment [8]. Moreover, in experiment [2], the inhibition of aggregation was 8.3% (inactive). Further, the nuclei count turned out to be 108% in experiment [2] and 115% in experiment [3]. Besides, the fluorescence slope in experiment [4] was -0.613 (inactive); in experiment [6], 0.00469 (inactive). In addition, in experiment [5], the NADPH fluorescence slope is 6.8e-05 (inactive).

Consider `Cn1c(=O)n(C)c2cc(CNc3ccc(N4CCOCC4)c(C(=O)O)c3)ccc21`, for which the cell count in experiment [1] amounted to 350. The inhibition is -0.2% (inactive) in experiment [1], -9.8% (inactive) in experiment [3], 13.1% (inactive) in experiment [7] and 5.3% (inactive) in experiment [8]. The inhibition of aggregation in experiment [2] is 3% (inactive). Further, the nuclei count in experiment [2] stood at 107%; in experiment [3] it was 110%. In addition, the fluorescence slope in experiment [4] is -0.423 (inactive); in experiment [6] it was 0.00799 (inactive). The NADPH fluorescence slope in experiment [5] was 0.00012 (inactive).

For `CCc1nnc(NC(=O)C2CCN(c3nccc(C)n3)CC2)s1`, the cell count in experiment [1] worked out at 533. Further, the inhibition in experiment [1] is 0.5% (inactive); in experiment [3], -13.3% (inactive); in experiment [7], 11% (inactive); in experiment [8], 14.7% (inactive). Moreover, in experiment [2], the inhibition of aggregation was 0.2% (inactive). For the same compound, the nuclei count in experiment [2] worked out at 103%; in experiment [3] it was 96.9%. The fluorescence slope in experiment [4] was -0.317 (inactive); in experiment [6] it was 0.00544 (inactive). Further, the NADPH fluorescence slope in experiment [5] is -3.6e-05 (inactive).

In the case of `O=C(NCc1ccco1)c1cc2c(s1)CSC2`, the cell count in experiment [1] worked out at 473. Besides, the inhibition in experiment [1] was -4.3% (inactive); in experiment [3] it was -31.1% (inactive); in experiment [7], 9.74% (inactive); in experiment [8], 12.5% (inactive). Moreover, the inhibition of aggregation in experiment [2] was 3.2% (inactive). For the same compound, the nuclei count in experiment [2] worked out at 105%; in experiment [3] it was 118%. Moreover, the fluorescence slope in experiment [4] is -0.544 (inactive); in experiment [6], 0.00557 (inactive). Also, the NADPH fluorescence slope in experiment [5] is 1.9e-05 (inactive).
